Experimental data: ChEMBL document CHEMBL3046018, “Design, syntheses and 3D-QSAR studies of novel N-phenyl pyrrolidin-2-ones and N-phenyl-1H-pyrrol-2-ones as protoporphyrinogen oxidase inhibitors” (Bioorg Med Chem, 2010)

Key:
[1] = tested on: Setaria viridis; test: Herbicidal activity against Setaria viridis assessed as growth inhibition at 150 g ai/ha using post-emergence protocol under greenhouse conditions measured 15 days after compound treatment; type: functional; conditions: 360 h, read-out: GI
Summary of the method: (§1)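 Grass weeds were grown in pots in the greenhouse and sprayed post-emergence at the 1-leaf stage. The spray was formulation concentrate diluted in water. Soil was clay, pH 6.5, 1.6% organic matter, 37.3% clay particles, CEC 12.1 mol/kg. The g.ai/ha rate was active ingredient over pot surface area. Controls were untreated and DMF-treated seedlings.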

[2] = tested on: Amaranthus retroflexus; test: Herbicidal activity against Amaranthus retroflexus assessed as growth inhibition at 150 g ai/ha using post-emergence protocol under greenhouse conditions measured 15 days after compound treatment; type: functional; conditions: 360 h, read-out: GI
Summary of the method: (§2)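 Post-emergence greenhouse spray on pot-grown broadleaf weeds at the 2-leaf stage. Formulation concentrates were diluted with water. Soil was clay, pH 6.5, 1.6% organic matter, 37.3% clay particles, CEC 12.1 mol/kg. The rate was total active ingredient divided by pot surface area. Untreated seedlings and DMF-treated seedlings served as controls.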

[3] = biological target: T1, Protoporphyrinogen oxidase (Homo sapiens, UniProt P50336); test: Inhibition of Homo sapiens (human) protoporphyrinogen oxidase
T1 sequence (P50336 whole entry): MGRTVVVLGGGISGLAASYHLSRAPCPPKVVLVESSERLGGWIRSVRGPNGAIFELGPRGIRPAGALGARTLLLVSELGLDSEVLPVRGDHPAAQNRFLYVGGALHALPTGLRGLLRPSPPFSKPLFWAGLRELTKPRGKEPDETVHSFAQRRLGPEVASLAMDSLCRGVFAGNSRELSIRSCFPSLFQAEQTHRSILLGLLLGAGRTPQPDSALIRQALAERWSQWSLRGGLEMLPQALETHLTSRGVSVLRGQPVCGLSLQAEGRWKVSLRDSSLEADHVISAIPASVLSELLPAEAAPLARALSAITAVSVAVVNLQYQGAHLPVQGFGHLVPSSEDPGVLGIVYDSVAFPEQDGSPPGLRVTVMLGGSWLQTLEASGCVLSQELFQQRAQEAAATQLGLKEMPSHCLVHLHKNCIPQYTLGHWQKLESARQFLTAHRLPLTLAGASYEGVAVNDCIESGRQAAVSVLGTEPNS

[4] = tested on: Digitaria sanguinalis; test: Herbicidal activity against Digitaria sanguinalis (hairy crabgrass) assessed as growth inhibition at 150 g ai/ha using post-emergence protocol under greenhouse conditions measured 15 days after compound treatment; type: functional; conditions: 360 h, read-out: GI; summary of the method: as §1
[5] = tested on: Eclipta prostrata; test: Herbicidal activity against Eclipta prostrata assessed as growth inhibition at 150 g ai/ha using post-emergence protocol under greenhouse conditions measured 15 days after compound treatment; type: functional; conditions: 360 h, read-out: GI; summary of the method: as §2
[6] = tested on: Echinochloa crus-galli; test: Herbicidal activity against Echinochloa crus-galli (barnyard grass) assessed as growth inhibition at 150 g ai/ha using post-emergence protocol under greenhouse conditions measured 15 days after compound treatment; type: functional; conditions: 360 h, read-out: GI; summary of the method: as §1
[7] = tested on: Chenopodium album; test: Herbicidal activity against Chenopodium album assessed as growth inhibition at 150 g ai/ha using post-emergence protocol under greenhouse conditions measured 15 days after compound treatment; type: functional; conditions: 360 h, read-out: GI; summary of the method: as §2
[8] = tested on: Brassica juncea; test: Herbicidal activity against Brassica juncea assessed as growth inhibition at 150 g ai/ha using post-emergence protocol under greenhouse conditions measured 15 days after compound treatment; type: functional; conditions: 360 h, read-out: GI; summary of the method: as §2

Compound | inhibition of growth at 150 g/ha [1] | inhibition of growth at 150 g/ha [2] | Ki ([3]; read-out: Ki) | inhibition of growth at 150 g/ha [4] | inhibition of growth at 150 g/ha [5] | inhibition of growth at 150 g/ha [6] | inhibition of growth at 150 g/ha [7] | inhibition of growth at 150 g/ha [8] | Ki ([3]; read-out: pKi (converted))
CCOc1cc(N2CC3=C(CCCC3)C2=O)c(Cl)cc1Cl | < 50% | 50% | 0.67 µM | < 50% | 50% | < 50% | 50% | < 50% | 
CCOc1cc(N2CC3=C(CCCC3)C2=O)c(F)cc1Cl | > 80% | > 80% | 0.2 µM | > 80% | 50% | > 80% | 100% | 50% | 
CCCOc1cc(N2CC3=C(CCCC3)C2=O)c(Cl)cc1Cl | < 50% | > 80% | 0.3 µM | < 50% | < 50% | < 50% | < 50% | < 50% | 
CCCOc1cc(N2CC3=C(CCCC3)C2=O)c(F)cc1Cl | > 80% | > 80% | 0.095 µM | > 80% | 100% | > 80% | 100% | > 80% | 
C=CCOc1cc(N2CC3=C(CCCC3)C2=O)c(F)cc1Cl | > 80% | 100% | 0.12 µM | > 80% | 100% | > 80% | 100% | > 80% | 
O=C1C2=C(CCCC2)C(O)N1c1cc(O)c(Br)cc1F (centres undefined) | < 50% | 50% | 19.3 µM | 50% | 50% | < 50% | 50% | < 50% | 
O=C1C2=C(CCCC2)C(O)N1c1cc(OCc2cccc(F)c2)c(Cl)cc1F (centres undefined) | < 50% | > 80% | 0.78 µM | 50% | 50% | < 50% | 50% | 50% | 
O=C1C2=C(CCCC2)C(O)N1c1cc(OCc2cccc(Cl)c2)c(Cl)cc1F (centres undefined) | < 50% | 50% | 0.53 µM | < 50% | 50% | < 50% | 50% | 50% | 
C=CCOc1cc(N2C(=O)C3=C(CCCC3)C2O)c(Cl)cc1Cl (centres undefined) | < 50% | 50% | 7.45 µM | < 50% | 50% | < 50% | 50% | 50% | 
C=CCOc1cc(N2C(=O)C3=C(CCCC3)C2O)c(F)cc1Cl (centres undefined) | < 50% | > 80% | 1.03 µM | < 50% | 50% | < 50% | > 80% | 50% | 
CCOc1cc(Cl)c([N+](=O)[O-])cc1N1C(=O)C2=C(CCCC2)C1O (centres undefined) | < 50% | > 80% | 359 µM | < 50% | 50% | < 50% | 50% | < 50% | 
C=CCOC1C2=C(CCCC2)C(=O)N1c1cc(O)c(Br)cc1F (centres undefined) | < 50% | 50% | 41.4 µM | 50% | 50% | 50% | 50% | < 50% | 
COC1C2=C(CCCC2)C(=O)N1c1cc(OCc2cccc(Cl)c2)c(Cl)cc1F (centres undefined) | < 50% | 50% | 1.03 µM | < 50% | 50% | 50% | 50% | 50% | 
COc1cc(N2C(=O)C3=C(CCCC3)C2OC)c(F)cc1Cl (centres undefined) | 50% | > 80% | 4.49 µM | 50% | 50% | 50% | > 80% | 50% | 
C=CCOC1C2=C(CCCC2)C(=O)N1c1cc(OCc2cccc(Cl)c2)c(Cl)cc1F (centres undefined) | < 50% | > 80% | 66.6 µM | 50% | 50% | < 50% | < 50% | < 50% | 
C=CCOc1cc(N2C(=O)C3=C(CCCC3)C2OCC=C)c(F)cc1Cl (centres undefined) | > 80% | 100% | 33.1 µM | > 80% | > 80% | 50% | > 80% | 100% | 
C=CCOC1C2=C(CCCC2)C(=O)N1c1cc(OCC)c(Cl)cc1F (centres undefined) | 50% | 100% | 7.02 µM | 50% | 100% | 50% | 100% | 50% | 
C=CCOc1cc(N2C(=O)C3CCCCC3C2O)c(F)cc1Cl (centres undefined) | < 50% | < 50% | 44.8 µM | < 50% | < 50% | < 50% | < 50% | < 50% | 45.7 µM
CC(C)Oc1cc(N2CC3=C(CCCC3)C2=O)c(F)cc1Cl | 50% | 100% | 0.69 µM | < 50% | > 80% | < 50% | > 80% | > 80% | 
Nc1cc(N2CC3=C(CCCC3)C2=O)ccc1Cl | < 50% | < 50% | 27.6 µM | < 50% | < 50% | < 50% | < 50% | < 50% | 
O=C1NC(=O)c2cc(Cl)ccc21 [4-CHLORO-PHTHALIMIDE] |  |  | 87.9 µM |  |  |  |  |  | 
Cc1nn(-c2cc(NS(C)(=O)=O)c(Cl)cc2Cl)c(=O)n1C(F)F [SULFENTRAZONE] | > 80% | 100% |  | < 50% | 100% | < 50% | 100% | 100% | 
